Source: ChEMBL document CHEMBL5356984 (RSC Med Chem, 2023)
Calls of active or inactive are those of the source. The calls are words filed in the database; no cut-off is given here.

Experiments:
[1] = Thermal stability of compound in boiling toluene at 120 degreeC at 1 mg/ml measured for 12 to 24 hrs by HPLC analysis; assay type: physicochemical; conditions: time 12-24 hrs
In short: (§1)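 Compound at 1 mg mL−1 was heated in distilled boiling toluene at 120 °C for 0–24 h. Remaining percentage was measured by HPLC on a C18 column (5 µm, 4.6 × 250 mm) with MeOH/H2O gradients: 70→100% or 45→100% MeOH over 2–15 min, held at 100% to 20 min, then re-equilibrated.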

MCF7 [2] = test: Induction of apoptosis in human MCF7 cells assessed as necrotic cells at 5 uM incubated for 36 hrs by Annexin V/PI staining based flow cytometry (reference value: 2.30 %); assay type: functional
BT-474 = test: Antiproliferative activity against human BT-474 cells assessed as inhibition of cell viability measured after 48 hrs by MTT assay; assay type: functional, cell-based; conditions: BT-474, 48 h
In short: (§2)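 MTT cell viability read-out; IC50 obtained by non-linear regression of concentration–response data; values are mean ± SD of three independent experiments.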

SK-BR-3 [3] = test: Effect on HSF-1 level in human SK-BR-3 cells assessed as nuclear accumulation at 10 uM incubated for 36 hrs by DAPI staining based immunofluorescence analysis; assay type: functional, cell-based
In short: (§3)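 Cells treated 36 h with DMSO vehicle control, then fixed with 4% paraformaldehyde 15 min, permeabilized with 0.2% Triton X-100 5 min, blocked with 3% BSA 15 min; primary antibody then fluorescent secondary antibody, each 1 h at room temperature; HSP70 green, HSF-1 red, nuclei DAPI; imaged by fluorescence microscopy.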

HEK-293T = test: Cytotoxicity against HEK293T cells assessed as cell growth inhibition measured after 48 hrs by MTT assay; assay type: functional, cell-based; conditions: Homo sapiens; in short: as §2
MCF7 [4] = test: Induction of apoptosis in human MCF7 cells assessed as early apoptotic cells at 5 uM incubated for 36 hrs by Annexin V/PI staining based flow cytometry (reference value: 1.13 %); assay type: functional
SK-BR-3 [5] = test: Effect on HSP70 level in human SK-BR-3 cells at 10 uM incubated for 36 hrs by DAPI staining based immunofluorescence analysis; assay type: functional, cell-based; in short: as §3
SK-BR-3 [6] = test: Induction of apoptosis in human SK-BR-3 cells assessed as necrotic cells at 5 uM incubated for 36 hrs by Annexin V/PI staining based flow cytometry (reference value: 1.89 %); assay type: functional
Heat shock protein HSP90 [7] = target: T1, Heat shock protein HSP90 (Homo sapiens, UniProt P07900+P08238); test: Inhibition of HSP90 in human SK-BR-3 cells assessed as decrease in CDK4 level at 5 to 20 uM incubated for 48 hrs by Western blot analysis; assay type: cell-based; conditions: dose 5-20 µM
In short: (§4)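 MCF-7 or SKBr3 cells were exposed for 48 h, then trypsinised, PBS-washed and lysed in RIPA buffer with phosphatase and protease inhibitors. Cleared lysate (14 000 rpm, 4 °C, 15 min) was BCA-quantified, and 20 µg protein was run on SDS-PAGE and blotted. Blots were blocked in 5% milk, incubated with primary antibodies (1:1000) overnight at 4 °C, then HRP secondary, and developed by ECL. GAPDH (1:10000) was the loading control.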

MDA-MB-468 = test: Antiproliferative activity against human MDA-MB-468 cells assessed as inhibition of cell viability measured after 48 hrs by MTT assay; assay type: functional, cell-based; conditions: MDA-MB-468, 48 h; in short: as §2
MCF7 [8] = test: Effect on AKT level in human MCF7 cells at 5 to 20 uM incubated for 48 hrs by Western blot analysis; assay type: functional, cell-based; conditions: dose 5-20 µM
In short: (§5)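 Cells exposed 48 h (DMSO vehicle control); trypsinized, lysed in RIPA with phosphatase/protease inhibitors; 20 μg protein on SDS-PAGE, blotted, blocked 5% milk 1 h; primary antibodies 1:1000 overnight at 4 °C, GAPDH 1:10000 as loading control; HRP secondary 1:1000–1:5000; ECL detection.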

SK-BR-3 [9] = test: Induction of apoptosis in human SK-BR-3 cells assessed as increase in cleaved PARP level at 10 to 20 uM incubated for 48 hrs by Western blot analysis; assay type: functional, cell-based; conditions: dose 10-20 µM; in short: as §5
MCF7 [10] = test: Induction of apoptosis in human MCF7 cells assessed as viable cells at 10 uM incubated for 36 hrs by Annexin V/PI staining based flow cytometry (reference value: 90.5 %); assay type: functional; conditions: read-out: Activity
MCF7 [11] = test: Antiproliferative activity against human MCF7 cells assessed as inhibition of cell viability at 20 uM measured after 48 hrs by MTT assay relative to control; assay type: functional
SK-BR-3 [12] = test: Induction of apoptosis in human SK-BR-3 cells assessed as viable cells at 20 uM incubated for 36 hrs by Annexin V/PI staining based flow cytometry (reference value: 90.4 %); assay type: functional; conditions: read-out: Activity
MDA-MB-231 = test: Antiproliferative activity against human MDA-MB-231 cells assessed as inhibition of cell viability measured after 48 hrs by MTT assay; assay type: functional, cell-based; conditions: MDA-MB-231, 48 h; in short: as §2
SK-BR-3 [13] = test: Induction of apoptosis in human SK-BR-3 cells assessed as necrotic cells at 10 uM incubated for 36 hrs by Annexin V/PI staining based flow cytometry (reference value: 1.89 %); assay type: functional
MCF7 [14] = test: Induction of apoptosis in human MCF7 cells assessed as necrotic cells at 20 uM incubated for 36 hrs by Annexin V/PI staining based flow cytometry (reference value: 2.30 %); assay type: functional
MCF7 [15] = test: Effect on HSP70 level in human MCF7 cells at 5 to 20 uM incubated for 48 hrs by Western blot analysis; assay type: functional, cell-based; conditions: dose 5-20 µM; in short: as §5
SK-BR-3 [16] = test: Induction of apoptosis in human SK-BR-3 cells assessed as viable cells at 10 uM incubated for 36 hrs by Annexin V/PI staining based flow cytometry (reference value: 90.4 %); assay type: functional; conditions: read-out: Activity
SK-BR-3 [17] = test: Induction of apoptosis in human SK-BR-3 cells assessed as increase in cleaved pro-caspase-3 level at 10 to 20 uM incubated for 48 hrs by Western blot analysis; assay type: functional, cell-based; conditions: dose 10-20 µM; in short: as §5
Heat shock protein HSP90 [18] = target: T1, Heat shock protein HSP90; test: Inhibition of HSP90 (unknown origin) at C-terminal by AlphaScreen assay; assay type: protein assay
In short: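 Modified AlphaScreen system measuring disruption of Cyp40 binding to recombinant HSP90 C-terminal domain; IC50 from two independent experiments.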

Heat shock protein HSP90 [19] = target: T1, Heat shock protein HSP90; test: Inhibition of HSP90 in human SK-BR-3 cells assessed as decrease in HER2 level at 5 to 20 uM incubated for 48 hrs by Western blot analysis; assay type: cell-based; conditions: dose 5-20 µM; in short: as §4
[20] = Thermal stability of compound in boiling toluene at 120 degreeC at 1 mg/ml measured for approximately 12 hrs by HPLC analysis; assay type: physicochemical; in short: as §1
MCF7 [21] = test: Induction of apoptosis in human MCF7 cells assessed as viable cells at 5 uM incubated for 36 hrs by Annexin V/PI staining based flow cytometry (reference value: 90.5 %); assay type: functional; conditions: read-out: Activity
SK-BR-3 [22] = test: Induction of apoptosis in human SK-BR-3 cells assessed as early apoptotic cells at 20 uM incubated for 36 hrs by Annexin V/PI staining based flow cytometry (reference value: 2.73 %); assay type: functional
MCF7 [23] = test: Induction of cell cycle arrest in human MCF7 cells assessed as accumulation of cells at G1 phase at 5 to 10 uM incubated for 36 hrs by PI staining based flow cytometry; assay type: functional; conditions: dose 5-10 µM
In short: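 Following 36 h treatment (0, 5, 10 μM), trypsinized cells fixed overnight in 70% ethanol, treated with RNase (0.2 mg/mL) and PI (0.1 mg/mL) for 20 min, then analysed by flow cytometry for cell-cycle distribution; n = 3 versus control.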

CN1CCN(/C=C/C(=O)/C=C/c2cccc(O[Si](C)(C)C(C)(C)C)c2)CC1
Stability [1]: Unstable
Activity (MCF7 [2]): 8.45%
IC50 (BT-474): 9.06 µM
Activity (SK-BR-3 [3]): inactive
IC50 (HEK-293T): 32.6 µM
Activity (MCF7 [4]): 1.58%
Activity (SK-BR-3 [5]): inactive
Activity (SK-BR-3 [6]): 1.81%
inhibition (Heat shock protein HSP90 [7]): Active
IC50 (MDA-MB-468): 8.16 µM
Activity (MCF7 [8]): inactive
Activity (SK-BR-3 [9]): Active
viability at 10 µM (MCF7 [10]): 65.6%
inhibition at 20 µM (MCF7 [11]): > 50%
viability at 20 µM (SK-BR-3 [12]): 18.5%
IC50 (MDA-MB-231): 11.7 µM
Activity (SK-BR-3 [13]): 1.7%
Activity (MCF7 [14]): 16.2%
Activity (MCF7 [15]): inactive
viability at 10 µM (SK-BR-3 [16]): 86.9%
Activity (SK-BR-3 [17]): Active
IC50 (Heat shock protein HSP90 [18]): 53.94 µM
inhibition (Heat shock protein HSP90 [19]): Active
Stability [20]: Stable
viability at 5 µM (MCF7 [21]): 80%
Activity (SK-BR-3 [22]): 47.7%
Activity (MCF7 [23]): Active
